Five compounds from ChEMBL document CHEMBL3044983, “Antifungal activity and biotransformation of diisophorone by Botrytis cinerea” (J Agric Food Chem, 2005) can be followed below.

The test system of experiment [1] is Botrytis cinerea. The experiment can be described thus: Antifungal activity against Botryotinia fuckeliana UCA992 assessed as inhibition of radial mycelial growth up to 200 ppm for 5 days by poisoned food technique. In kind it is functional. Put shortly:
(§1)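 Radial growth on glucose-malt-peptone-agar (pH 6.5-7.0). Test compound was added in ethanol to final 50-200 mg/L, and ethanol was equal in control and treated plates. A 1.5 cm mycelial disk from an actively growing culture was placed at the plate centre, and radial growth was followed over 8 days. Percent inhibition was taken from colony diameters relative to the negative control, as the mean of triplicates.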

For experiment [2], the system named is Botrytis cinerea. The experiment can be described thus: Antifungal activity against Botryotinia fuckeliana UCA992 assessed as inhibition of radial mycelial growth up to 100 ppm for 5 days by poisoned food technique. In kind it is functional, organism-based. Put shortly: as §1
The subject of experiment [3] is Botrytis cinerea. The experiment can be described thus: Antifungal activity against Botryotinia fuckeliana UCA992 assessed as inhibition of radial mycelial growth up to 150 ppm for 5 days by poisoned food technique. In kind it is functional. The essentials:
as §1

Experiment [4] concerns Botrytis cinerea. Description: Antifungal activity against Botryotinia fuckeliana UCA992 assessed as inhibition of radial mycelial growth for 5 days by poisoned food technique. In kind it is functional, organism-based.
Experiment [5] deals with Botrytis cinerea. Description: Antifungal activity against Botryotinia fuckeliana 2100 assessed as inhibition of radial mycelial growth at 50 ppm for 5 days by poisoned food technique. It is filed as functional. The settings on record: Botrytis cinerea, 2100, 120 h. Put shortly:
as §1

Experiment [6] relates to Botrytis cinerea. Description: Antifungal activity against Botryotinia fuckeliana 2100 assessed as inhibition of radial mycelial growth for 5 days by poisoned food technique. In kind it is functional, organism-based.
Experiment [7] has as its system Botrytis cinerea. The experiment can be described thus: Antifungal activity against Botryotinia fuckeliana UCA992 assessed as inhibition of radial mycelial growth up to 50 ppm for 5 days by poisoned food technique. It is filed as functional.

Active and inactive are the calls of the source. The calls are words filed in the database; no cut-off is given here.

For the compound `CC1(C)CC(=O)C2=C(C1)[C@@H](O)[C@]1(C)CC(C)(C)C[C@@]2(O)C1`, the inhibition result in the experiment with Botrytis cinerea [1] and in the experiment on Botrytis cinerea [2] was “inactive” in each case.

Regarding `CC1(C)C[C@@]2(C)CC3=C(C(=O)CC(C)(C)[C@@H]3O)[C@@](O)(C1)C2`, the inhibition result in the experiment on Botrytis cinerea [1] and in the experiment on Botrytis cinerea [2] was “inactive” throughout.

`CC1(C)C[C@@]2(C)CC3=C(C(=O)CC(C)(C)[C@H]3O)[C@@](O)(C1)C2`: the inhibition result in the experiment on Botrytis cinerea [1] and in the experiment on Botrytis cinerea [2] was “inactive” in each case.

For the compound `CC1(C)CC(=O)C2=C(C1)C[C@]1(C)CC(C)(C)C[C@@]2(O)C1` [DIISOPHORONE], the “inhibition (INH)” value is given as 76% in the experiment on Botrytis cinerea [3], 92% with Botrytis cinerea [1] and 6% with Botrytis cinerea [7]. For the same compound, the values for the IC50 in the experiment with Botrytis cinerea [4] and with Botrytis cinerea [6] were 89 ppm and 70 ppm, respectively. The inhibition at 50 ppm in the experiment with Botrytis cinerea [5] came to 69%. Also, in the experiment on Botrytis cinerea [2], the inhibition entry is “inactive”.

As to `CC1(C)C[C@@]2(O)C[C@@](C)(C1)[C@H](O)C1=C2C(=O)C[C@@](C)(CO)C1`, the inhibition entry in the experiment with Botrytis cinerea [1] and in the experiment with Botrytis cinerea [2] was “inactive” each time.
